Source: ChEMBL document CHEMBL1155775, “Pharmacokinetics of the antiviral agent beta-D-2'-deoxy-2'-fluoro-2'-C-methylcytidine in rhesus monkeys” (Antimicrob Agents Chemother, 2007)

Legend:
[1] = Metabolic stability in human whole blood assessed as 2'-deoxy-2'-fluoro-2'-C-methyluridine level at 1000 dpm/pmol after 24 hrs at 37 degC; type: ADME, tissue-based
In short: (§1)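 3H-labeled nucleoside (10 μM, 1,000 dpm/pmol) incubated in human or monkey whole blood at 37°C for 0–48 h. Aliquots centrifuged, supernatant extracted with acetonitrile, dried, redissolved in water and run on ion-pairing reverse-phase C18 HPLC (ammonium acetate/tetrabutylammonium phosphate pH 7.0, methanol) to measure parent and deaminated product. Each time point in replicate.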

[2] = Metabolic stability in rhesus monkey whole blood assessed as 2'-deoxy-2'-fluoro-2'-C-methyluridine level at 1000 dpm/pmol after 24 hrs at 37 degC; type: ADME, tissue-based, Macaca mulatta; in short: as §1
Hepatitis C virus = experiment: Antiviral activity against HCV in human Huh7 cells by replicon based assay; type: functional, Hepacivirus hominis; details: Huh-7
[3] = Metabolic stability in human whole blood at 1000 dpm/pmol after 48 hrs at 37 degC; type: ADME, tissue-based; details: read-out: Stability; in short: as §1
[4] = Oral bioavailability in rhesus monkey at 33.3 mg/kg, po administered as single dose; type: ADME, organism-based, Macaca mulatta; details: in vivo
In short: (§2)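 Three rhesus monkeys; single 33.3 mg/kg oral dose by gastric intubation in water, then after ≥4-week washout i.v. bolus via femoral vein in sterile normal saline; anesthetized (ketamine plus Telazol i.m.) for 4 h. Femoral venous blood at 0–24 h; serum by HPLC-UV 270 nm, 3TC internal standard. Noncompartmental analysis per animal and pooled; AUC by trapezoid extrapolated to infinity; F = AUCoral/AUCi.v.; MAT = MRToral − MRTi.v.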

[5] = Metabolic stability in human whole blood at 1000 dpm/pmol after 0.25 hrs at 37 degC; type: ADME, tissue-based; details: read-out: Stability; in short: as §1
[6] = Metabolic stability in human whole blood at 1000 dpm/pmol after 10 hrs at 37 degC; type: ADME, tissue-based; details: read-out: Stability; in short: as §1
[7] = Terminal half life in rhesus monkey at 33.3 mg/kg, iv administered as single dose; type: ADME, organism-based, Macaca mulatta; parameters: dose 33.3 mg/kg, route intravenous; details: in vivo, read-out: beta t1/2 (converted); in short: as §2
[8] = Terminal half life in rhesus monkey at 33.3 mg/kg, po administered as single dose; type: ADME, organism-based, Macaca mulatta; parameters: dose 33.3 mg/kg, route oral; details: in vivo, read-out: beta t1/2 (converted); in short: as §2
[9] = Metabolic stability in human whole blood at 1000 dpm/pmol after 8 hrs at 37 degC; type: ADME, tissue-based; details: read-out: Stability; in short: as §1
[10] = Metabolic stability in rhesus monkey whole blood at 1000 dpm/pmol after 48 hrs at 37 degC; type: ADME, tissue-based, Macaca mulatta; details: read-out: Stability; in short: as §1
[11] = Metabolic stability in rhesus monkey whole blood at 1000 dpm/pmol after 10 hrs at 37 degC; type: ADME, tissue-based, Macaca mulatta; details: read-out: Stability; in short: as §1
[12] = Metabolic stability in human whole blood at 1000 dpm/pmol after 1 hr at 37 degC; type: ADME, tissue-based; details: read-out: Stability; in short: as §1
[13] = Metabolic stability in human whole blood at 1000 dpm/pmol after 0.5 hrs at 37 degC; type: ADME, tissue-based; details: read-out: Stability; in short: as §1
[14] = Volume of distribution at steady state in rhesus monkey at 33.3 mg/kg, iv administered as single dose; type: ADME, organism-based, Macaca mulatta; parameters: dose 33.3 mg/kg, route intravenous; details: in vivo, read-out: Vdss; in short: as §2
[15] = Stability in rhesus monkey urine at 33.3 mg/kg assessed as unchanged drug dose administered as single dose during 8 hrs; type: ADME, organism-based, Macaca mulatta; parameters: dose 33.3 mg/kg; details: read-out: Stability
In short: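 Catheterized rhesus monkeys given single 33.3 mg/kg oral or i.v. dose; urine collected in intervals over 0–8 h, kept on ice then frozen at −70°C; diluted 20-fold (oral) or 50-fold (i.v.), 3TC internal standard added, parent and deaminated uridine metabolite quantified by HPLC-UV 270 nm; percent of dose recovered.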

[16] = Metabolic stability in human whole blood at 1000 dpm/pmol after 24 hrs at 37 degC; type: ADME, tissue-based; details: read-out: Stability; in short: as §1
[17] = Mean residence time in rhesus monkey at 33.3 mg/kg, po administered as single dose; type: ADME, organism-based, Macaca mulatta; parameters: dose 33.3 mg/kg, route oral; details: in vivo; in short: as §2
[18] = Drug level in rhesus monkey cerebrospinal fluid at 33.3 mg/kg, po administered as single dose after 1 hr; type: ADME, organism-based, Macaca mulatta; parameters: dose 33.3 mg/kg, route oral; details: read-out: Drug uptake
In short: (§3)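 Same three anesthetized rhesus monkeys given single 33.3 mg/kg oral (water, gastric intubation) or i.v. (saline, femoral vein) dose. CSF taken 1 h post-dose by cisternal or lumbar tap; 3TC internal standard added, analyzed by reverse-phase HPLC with UV detection at 270 nm against standards in water (0.1–25 μg/ml).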

[19] = Drug level in rhesus monkey cerebrospinal fluid assessed as 2'-deoxy-2'-fluoro-2'-C-methyluridine level at 33.3 mg/kg, iv administered as single dose after 1 hr; type: ADME, organism-based, Macaca mulatta; parameters: dose 33.3 mg/kg, route intravenous; details: in vivo, read-out: Drug uptake; in short: as §3
[20] = Clearance in rhesus monkey at 33.3 mg/kg, po administered as single dose; type: ADME, organism-based, Macaca mulatta; parameters: dose 33.3 mg/kg, route oral; details: in vivo; in short: as §2
HepG2 = experiment: Cytotoxicity against human HepG2 cells; type: cell-based
[21] = Metabolic stability in rhesus monkey whole blood at 1000 dpm/pmol after 1 hr at 37 degC; type: ADME, tissue-based, Macaca mulatta; details: read-out: Stability; in short: as §1
[22] = Metabolic stability in rhesus monkey whole blood at 1000 dpm/pmol after 2 hrs at 37 degC; type: ADME, tissue-based, Macaca mulatta; details: read-out: Stability; in short: as §1
[23] = Drug level in rhesus monkey cerebrospinal fluid at 33.3 mg/kg, iv administered as single dose after 1 hr; type: ADME, organism-based, Macaca mulatta; parameters: dose 33.3 mg/kg, route intravenous; details: read-out: Drug uptake; in short: as §3
[24] = Mean residence time in rhesus monkey at 33.3 mg/kg, iv administered as single dose; type: ADME, organism-based, Macaca mulatta; parameters: dose 33.3 mg/kg, route intravenous; details: in vivo; in short: as §2
[25] = AUC in rhesus monkey at 33.3 mg/kg, iv administered as single dose; type: ADME, organism-based, Macaca mulatta; parameters: dose 33.3 mg/kg, route intravenous; details: plasma; in short: as §2
Rhesus monkey [26] = experiment: Apparent volume of distribution with respect to bioavailability in rhesus monkey at 33.3 mg/kg, iv administered as single dose; type: ADME, organism-based, Macaca mulatta; details: in vivo; in short: as §2
Rhesus monkey [27] = experiment: Mean absorption time in rhesus monkey at 33.3 mg/kg, po administered as single dose; type: ADME, organism-based, Macaca mulatta; parameters: dose 33.3 mg/kg, route oral; details: in vivo; in short: as §2
[28] = Metabolic stability in rhesus monkey whole blood at 1000 dpm/pmol after 0.5 hrs at 37 degC; type: ADME, tissue-based, Macaca mulatta; details: read-out: Stability; in short: as §1
[29] = Metabolic stability in rhesus monkey whole blood at 1000 dpm/pmol after 0.25 hrs at 37 degC; type: ADME, tissue-based, Macaca mulatta; details: read-out: Stability; in short: as §1
[30] = Metabolic stability in rhesus monkey whole blood at 1000 dpm/pmol after 4 hrs at 37 degC; type: ADME, tissue-based, Macaca mulatta; details: read-out: Stability; in short: as §1
[31] = Tmax in rhesus monkey at 33.3 mg/kg, iv administered as single dose; type: ADME, organism-based, Macaca mulatta; parameters: dose 33.3 mg/kg, route intravenous; details: in vivo
In short: (§4)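 Three rhesus monkeys, anesthetised with ketamine plus tiletamine/zolazepam, received a single 33.3 mg/kg bolus in sterile normal saline via the femoral vein. Serum was acetonitrile-extracted with 3TC as internal standard and assayed by reverse-phase HPLC-UV at 270 nm. Peak concentration and its time were taken as observed; noncompartmental analysis.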

[32] = Apparent oral clearance in rhesus monkey at 33.3 mg/kg, po administered as single dose; type: ADME, organism-based, Macaca mulatta; parameters: dose 33.3 mg/kg, route oral; details: in vivo; in short: as §2
[33] = Cmax in rhesus monkey at 33.3 mg/kg, iv administered as single dose; type: ADME, organism-based, Macaca mulatta; parameters: dose 33.3 mg/kg, route intravenous; details: in vivo; in short: as §4
[34] = Metabolic stability in rhesus monkey whole blood at 1000 dpm/pmol after 24 hrs at 37 degC; type: ADME, tissue-based, Macaca mulatta; details: read-out: Stability; in short: as §1
[35] = AUC in rhesus monkey at 33.3 mg/kg, po administered as single dose; type: ADME, organism-based, Macaca mulatta; parameters: dose 33.3 mg/kg, route oral; details: plasma; in short: as §2
[36] = Apparent volume of distribution with respect to bioavailability in rhesus monkey at 33.3 mg/kg, po administered as single dose; type: ADME, organism-based, Macaca mulatta; details: in vivo, read-out: Vc/F; in short: as §2
[37] = Metabolic stability in human whole blood at 1000 dpm/pmol after 2 hrs at 37 degC; type: ADME, tissue-based; details: read-out: Stability; in short: as §1
[38] = Metabolic stability in human whole blood at 1000 dpm/pmol after 4 hrs at 37 degC; type: ADME, tissue-based; details: read-out: Stability; in short: as §1
[39] = Clearance in rhesus monkey at 33.3 mg/kg, iv administered as single dose; details: in vivo
[40] = Metabolic stability in rhesus monkey whole blood at 1000 dpm/pmol after 8 hrs at 37 degC; type: ADME, tissue-based, Macaca mulatta; details: read-out: Stability; in short: as §1

## C[C@@]1(F)[C@H](O)[C@@H](CO)O[C@H]1n1ccc(=O)[nH]c1=O
[1]
  Stability: 4.9%
[2]
  Stability: 6.9%

## C[C@@]1(F)[C@H](O)[C@@H](CO)O[C@H]1n1ccc(N)nc1=O
Hepatitis C virus
  EC90: 5.4 µM
[3]
  remaining at 48 h: 83.7%
[4]
  bioavailability: 24%
[5]
  remaining at 0.25 h: 100%
[6]
  remaining at 10 h: 99.1%
[7]
  half-life: 4.54 h
[8]
  half-life: 5.64 h
[9]
  remaining at 8 h: 100%
[10]
  remaining at 48 h: 80%
[11]
  remaining at 10 h: 97.2%
[12]
  remaining at 1 h: 100%
[13]
  remaining at 0.5 h: 100%
[14]
  Vd: 1.51 L/kg
[15]
  dose excreted at 8 h: 6%
[16]
  remaining at 24 h: 95.1%
[17]
  MRT: 7.11 h
[18]
  concentration at 1 h: 280 nM
[19]
  concentration: 1380 nM
[20]
  CL/F: 48 mL/min/kg
HepG2
  Activity: > 100 µM
[21]
  remaining at 1 h: 100%
[22]
  remaining at 2 h: 100%
[23]
  concentration at 1 h: 3670 nM
[24]
  MRT: 2.5 h
[25]
  AUC: 235 µM·h
Rhesus monkey [26]
  Vc/F: 4.8 L/kg
Rhesus monkey [27]
  MAT: 4.61 h
[28]
  remaining at 0.5 h: 100%
[29]
  remaining at 0.25 h: 100%
[30]
  remaining at 4 h: 100%
[31]
  Tmax: 0.25 h
[32]
  CL/F: 48 mL/min/kg
[33]
  Cmax: 154000 nM
[34]
  remaining at 24 h: 93.1%
[35]
  AUC: 44.1 µM·h
[36]
  Vd/F: 21.9 L/kg
[37]
  remaining at 2 h: 100%
[38]
  remaining at 4 h: 100%
[39]
  clearance: 10 mL/min/kg
[40]
  remaining at 8 h: 100%
